Results from ChEMBL document CHEMBL4513216, “Probing the Open Global Health Chemical Diversity Library for Multistage-Active Starting Points for Next-Generation Antimalarials” (ACS Infect Dis, 2020).

Assay: Toxicity liver stage against HepG2, at 10uM
Format: cell-based
Design: test concentration 10 uM, cell line HepG2-A16-CD81EGFP
Details: human, HepG2-A16-CD81EGFP cells; read-out: INHIBITION
Method in brief: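 Uninfected HepG2-A16-CD81EGFP cells, 3 × 10^3 per well, 1536-well, plated on prespotted compound at 10 μM final, parasite-free screening media added to match infected plates; puromycin 10 μM positive, DMSO 0.5% negative; run in parallel with 48 h PbLuc assay at 37 °C, 5% CO2; viability by CellTiter-Glo luminescence, normalized to controls.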

## COCCO[C@H]1COCCN(Cc2ccc(OC)cc2)C1
  cytotoxicity at 10 µM: 9.71%

## CC(C)NC(=O)CN1CCCNCC1
  cytotoxicity at 10 µM: -0.616%

## Cc1ccc(C(=O)Nc2nnc(C3CC3)s2)c(-n2cnnn2)c1C
  cytotoxicity at 10 µM: 12.3%

## O=C(CSC1=NS(=O)(=O)c2cc(F)ccc2N1)Nc1ccc(Cl)cc1
  cytotoxicity at 10 µM: 8.93%

## COC1(CNC(=O)CCCc2ccccc2)CCSC1 (stereo unspecified)
  cytotoxicity at 10 µM: 4.68%

## O=C(NCCn1nc(-n2cncn2)ccc1=O)c1ccccc1Br
  cytotoxicity at 10 µM: -2.02%

## Cc1cccc(CN2CCC3(CCC(C(=O)N(C)C)O3)CC2)n1 (stereo unspecified)
  cytotoxicity at 10 µM: 3.14%

## COc1cc(OC)cc(C2SCC(=O)Nc3ccsc32)c1 (stereo unspecified)
  cytotoxicity at 10 µM: -1.16%

## CCOC(=O)c1s/c(=N\C(=O)COc2cnc(C)cc2O)[nH]c1C
  cytotoxicity at 10 µM: 5.56%

## COc1ccc(C)cc1-c1[nH]c2ccccc2c1C(=O)O
  cytotoxicity at 10 µM: 0.806%

## COCCn1ccc(=O)c(OCC(=O)Nc2cccc(C(C)=O)c2)c1C
  cytotoxicity at 10 µM: 4.31%

## COc1cc(C2CC(=O)Oc3cc(C)[nH]c(=O)c32)ccc1OC(F)F (stereo unspecified)
  cytotoxicity at 10 µM: 7.34%

## CNc1nc2c(s1)C(c1c(F)cccc1Cl)CC(=O)N2 (stereo unspecified)
  cytotoxicity at 10 µM: -14.7%

## CC(C)(C)C(=O)N1CCCC1c1cc(CO)[nH]n1 (stereo unspecified)
  cytotoxicity at 10 µM: 1.61%

## CCS(=O)(=O)N1C[C@@H](c2cc(O)nc(C)n2)[C@H](c2ccccc2F)C1
  cytotoxicity at 10 µM: 7.17%

## CC(=O)N1CCC1c1cc(N2CC(O)C2)nc(C)n1 (stereo unspecified)
  cytotoxicity at 10 µM: 5.76%

## O=C1NC2(CCN(CC(=O)N3CCOCC3)CC2)Nc2ccccc21
  cytotoxicity at 10 µM: -1.71%

## COCCC(=O)N1C[C@@H](c2cccc(OC)c2)[C@@]2(CCCCC(=O)N2)C1
  cytotoxicity at 10 µM: 9.47%

## CCCn1cc(S(=O)(=O)N(C)Cc2nonc2C)c(C)n1
  cytotoxicity at 10 µM: 12.7%

## CC(=O)N1C[C@H]2CCCN(S(=O)(=O)c3ccc(Cl)s3)[C@H]2C1
  cytotoxicity at 10 µM: -2.32%

## Cc1n[nH]c(C)c1CCC(=O)NCC1(O)CCN(c2ccccn2)C1 (stereo unspecified)
  cytotoxicity at 10 µM: -1.08%

## Cn1cc(C(=O)N2CCCC(Cc3cncc4ccccc34)C2)cn1 (stereo unspecified)
  cytotoxicity at 10 µM: -13.2%

## O=C(O)COCC(=O)NC1CC2(CCCCC2)Oc2ccccc21 (stereo unspecified)
  cytotoxicity at 10 µM: -28.5%

## CNC(=O)C1(c2cnccn2)CCCN1C(=O)c1ccc(F)cc1 (stereo unspecified)
  cytotoxicity at 10 µM: 0.918%

## CC(C)(C)c1nnc(NCc2ccc(F)cc2)o1
  cytotoxicity at 10 µM: 6.88%

## CCn1cnnc1CNC(=O)NCC(O)c1ccc(OC)cc1 (stereo unspecified)
  cytotoxicity at 10 µM: 5.66%

## COC(=O)c1ccc(S(=O)(=O)N2CCCn3ncnc32)s1
  cytotoxicity at 10 µM: 19.8%

## Cc1cc(C2CCCN(C(=O)COc3cccc(F)c3)C2)n[nH]1 (stereo unspecified)
  cytotoxicity at 10 µM: 5.95%

## NC(=O)C1CCN(C(=O)CSC2CCCc3ccccc32)CC1 (stereo unspecified)
  cytotoxicity at 10 µM: 1.4%

## CC(CS(C)(=O)=O)N(C(=O)Nc1cc(F)ccc1Cl)C1CC1 (stereo unspecified)
  cytotoxicity at 10 µM: -4.15%

## CCOc1cncc(N2CCN(c3ccccc3F)CC2)n1
  cytotoxicity at 10 µM: -0.0195%

## COc1ccc(S(=O)(=O)NCCC(=O)NCc2ccoc2)cc1OC
  cytotoxicity at 10 µM: 10.8%

## Cc1ccc(C2COCCN2C(=O)c2ccsc2)o1 (stereo unspecified)
  cytotoxicity at 10 µM: -2.55%

## CC(C)CN1CCN(C(=O)c2cc(=O)c3ccccc3[nH]2)CC1
  cytotoxicity at 10 µM: -4.92%

## CC(NC(=O)Cn1cc(C(N)=O)c(-c2ccccc2)n1)C1CC1 (stereo unspecified)
  cytotoxicity at 10 µM: -7.9%

## Cc1nnc2ccc(NCC3(N4CCCCC4)CCOCC3)nn12
  cytotoxicity at 10 µM: -3.59%

## Cc1cc(OC(F)F)c(C(=O)N2CC[C@H](O)C2)s1
  cytotoxicity at 10 µM: 9.67%

## Cc1cc(Br)ccc1C(=O)Nc1c(C(N)=O)n[nH]c1C
  cytotoxicity at 10 µM: -2.58%

## CC(C)(C)CNC(=O)CNC(=O)C1CC1
  cytotoxicity at 10 µM: -1.15%

## Cc1nc2c(s1)C(N(C)C(=O)NCCCC(C)(C)CO)CCC2 (stereo unspecified)
  cytotoxicity at 10 µM: -3.43%

## O=C(CCOCC(F)(F)F)NS(=O)(=O)c1cccnc1
  cytotoxicity at 10 µM: 0.946%

## COCCN1CCC(CNC(=O)C2(S(C)(=O)=O)CCCC2)CC1
  cytotoxicity at 10 µM: -9.61%

## CC(C)(C)C(=O)NS(=O)(=O)c1ccc(C#N)c(C(F)(F)F)c1
  cytotoxicity at 10 µM: 1.38%

## CCCc1nc(C[S+]([O-])Cc2cn3cccc(C)c3n2)no1 (stereo unspecified)
  cytotoxicity at 10 µM: 2.48%

## CCS(=O)(=O)N1CCc2c(cccc2NC(=O)NCCOC)C1
  cytotoxicity at 10 µM: 2.17%

## O=C1[C@H]2CN(S(=O)(=O)C3CC3)C[C@H]2CN1CC1CC1
  cytotoxicity at 10 µM: 1.8%

## CCC[C@@H]1CN(S(=O)(=O)c2ccc3[nH]c(=O)[nH]c3c2)C[C@H]1NC(C)=O
  cytotoxicity at 10 µM: -7.19%

## Cc1cc2ccccc2n1CCC(=O)NCCN(C)S(C)(=O)=O
  cytotoxicity at 10 µM: 5.56%

## Cc1cc2c(=O)n(CCOCCO)cnc2s1
  cytotoxicity at 10 µM: 8.72%

## Cc1nc(-c2cccc(N3CCC(NC4CCSC4)CC3)c2)cs1 (stereo unspecified)
  cytotoxicity at 10 µM: 2.86%

## CCc1nn(C)c(Cl)c1CN1CCC(c2cc(O)nc(C)n2)CC1
  cytotoxicity at 10 µM: -9.74%

## COc1ccc(-c2cccc(-c3ccn(CC4COCCO4)n3)c2)nn1 (stereo unspecified)
  cytotoxicity at 10 µM: -7.78%

## CCCC(=O)N1CCC(N2CC[C@@](O)(CCOC)[C@H](C)C2)CC1
  cytotoxicity at 10 µM: -3.58%

## OCCN(Cc1ccccc1)Cc1ccsc1
  cytotoxicity at 10 µM: 4.7%

## CCn1c(Cn2cncn2)nnc1C1CCN(Cc2ccccn2)CC1
  cytotoxicity at 10 µM: 9.78%

## CN(C)Cc1nnc(C(=O)N(C)Cc2ccc(C(F)(F)F)cc2)o1
  cytotoxicity at 10 µM: -6.72%

## CC(CN1CC[C@@H]2CCCC[C@@H]2C1)n1cnc2ccccc21 (stereo partly specified)
  cytotoxicity at 10 µM: 7.16%

## CCOC(=O)N1CCN(C(=O)C(C)n2ccnc2C(C)C)CC1 (stereo unspecified)
  cytotoxicity at 10 µM: -9.28%

## CCCc1cncnc1N1CCC2(CCC(=O)N(C3CCCC3)C2)CC1
  cytotoxicity at 10 µM: 2.61%

## CCOCC(O)CN1CCN(C(=O)c2cc(F)cc(F)c2)CC1 (stereo unspecified)
  cytotoxicity at 10 µM: 8.1%

## Fc1ccc(-c2nc(CNCCn3cccn3)cs2)cc1
  cytotoxicity at 10 µM: -11.2%

## Cc1cccc(C(=O)NC(C)CN2CCCC2=O)n1 (stereo unspecified)
  cytotoxicity at 10 µM: -9.51%

## CC(C)NC(=O)NCc1ccc(C(=O)NC(C)Cn2cccn2)cc1 (stereo unspecified)
  cytotoxicity at 10 µM: -1.46%

## O=C(CCn1cncn1)NCC(c1ccco1)N1CCCCC1 (stereo unspecified)
  cytotoxicity at 10 µM: -2.97%

## O=C(c1cc(F)ccc1F)C1CCN(C(=O)c2cnccn2)CC1
  cytotoxicity at 10 µM: -27.2%

## CNc1cc2c(nn1)CCN(C(=O)c1coc(Br)c1)C2
  cytotoxicity at 10 µM: -13.6%

## COc1c(CNCC(O)c2ccccc2)c(C(C)C)nn1C (stereo unspecified)
  cytotoxicity at 10 µM: -16.5%

## Cc1cc(NC(=O)CN2CCn3c(nnc3C3CC3)C2)no1
  cytotoxicity at 10 µM: -7.32%

## Cc1n[nH]c(=O)c2c(NC(=O)CN3CCC(C)CC3)oc(C)c12
  cytotoxicity at 10 µM: -1.5%

## Cc1ccc(CN2CCC3(CC2)NC(=O)CC3c2ccccc2)s1 (stereo unspecified)
  cytotoxicity at 10 µM: -1.39%

## CC(=O)N1CCN(Cc2ccc(C)o2)CC2(CC(=O)N(C)C2)C1 (stereo unspecified)
  cytotoxicity at 10 µM: -2.01%

## CN1CCc2c(C#N)c(NCCCN3CCOCC3)n3cnnc3c2C1
  cytotoxicity at 10 µM: -7.14%

## O=C1[C@H]2CN(Cc3ccoc3)C[C@H]2CN1CCN1CCCC1
  cytotoxicity at 10 µM: 1.05%

## Cc1ccc(CN2CCc3nnc(CN4CCCC4=O)n3CC2)o1
  cytotoxicity at 10 µM: -4.28%

## CC(C)CN1CC[C@@H]2[C@@H]1CCN2C(=O)N(C)C
  cytotoxicity at 10 µM: -0.88%

## CC1c2ncc(CNC(=O)C3CC3)n2CCN1CC1CCC1 (stereo unspecified)
  cytotoxicity at 10 µM: -3.15%

## Cc1ccc(N2CC[C@H]3O[C@@H](C(=O)N4CCCCO4)CC[C@H]32)nn1
  cytotoxicity at 10 µM: 5.37%

## CCS(=O)(=O)N1CCc2onc(COc3ccccn3)c2C1
  cytotoxicity at 10 µM: -4.72%

## O=C(NCCn1nc(C2CCNC2)c2cccnc21)c1ccccn1 (stereo unspecified)
  cytotoxicity at 10 µM: -25.7%

## COc1ccc(-n2cc3[nH]c(=O)[nH]n3c2=O)cc1
  cytotoxicity at 10 µM: -0.106%

## Cn1cc(C(=O)N2C[C@H]3CC(Oc4ccccc4)C[C@H]3C2)cn1 (stereo partly specified)
  cytotoxicity at 10 µM: 3.6%
